Compounds with a hit are over-represented: about 1.4% of the library has one in this group of screens.
ATG4B inhibitor: ATG4B protease inhibitors, primary screen, biochemical, fluorescence, uHTS. Cysteine protease ATG4B (Homo sapiens), Q9Y4P1. ATG4B cleavage of LC3-PLA2, NBD-HPC fluorescence, 1 h. inhibition, % at 8.33 µM. hit rate 0.51% among 340,000; in the data active = inhibition above about 40%
TbMetRS inhib: T. brucei MetRS inhibitors, primary screen, biochemical, luminescence | AID 624268, 2012 | hit rate 0.4% among 360,000 | inhibition, % at 11.9 µM | methionyl-tRNA synthetase (Trypanosoma brucei brucei) | purified T. brucei MetRS, ATP depletion, Kinase-Glo luminescence;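 active = inhibition above a per-plate cutoff of the control wells' mean inhibition plus 3 SD, cut at about 5.5% in these data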;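 also: 0% = DMSO wells median and 100% = median of wells with control inhibitor compound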
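Assay system: T. brucei methionyl-tRNA synthetase, purified | Medium: HEPES buffer with MgCl2, KCl, DTT, spermine, BSA, pyrophosphatase | Compound: 11.9 µM single point | Incubation: 15 min enzyme-compound preincubation, 2 h reaction, 10 min detection, 25 °C | Measured by: Kinase-Glo luciferase luminescence reporting remaining unconsumed ATP | Measure: % inhibition normalized to control-well medians | Replication: Singlicate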
Rin1 Abl inh: inhibitors of Rin1-Abl protein binding, primary screen, biochemical, TR-FRET; Tyrosine-protein kinase ABL1 (Homo sapiens) + Ras and Rab interactor 1 (Homo sapiens), …; hit rate 0.4% among 360,000; inhibition, % at 7.35 µM; AID 588664, 2011; in the data active = inhibition above about 5%, passing the limit was not always enough
UCH37 DUB inh: inhibitors of human UCH37 deubiquitinase, primary screen, biochemical, Ub-AMC cleavage, fluorescence. Ubiquitin carboxyl-terminal hydrolase isozyme L5 (Homo sapiens), Q9Y5K5. hit rate 0.33% among 330,000. inhibition, % (no concentration beside the values). purified proteasome/UCH37;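 active = mean inhibition over replicate wells above about 20%, limit read from the data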;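 also: 0% = compound-free wells with enzyme and 100% = wells lacking proteasome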
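Signal – fluorescence, ex 355 nm, em 460 nm · System – Proteasome-bound UCH37 · Input – 0.15 nM proteasome as dispensed · Timing – 30 min preincubation with enzyme, 25 min cleavage at room temperature · Read-out basis – percent inhibition of cleavage signal versus uninhibited and no-proteasome wells · Medium – Tris-HCl pH 7.4 with ATP-MgCl2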
Tb MetRS conf: T. brucei MetRS inhibitors, confirmation, biochemical, luminescence | AID 624412, 2012 | T. brucei MetRS enzyme, luminescence (ATP depletion) | shares compounds with TbMetRS inhib | inhibition, % at 11.9 µM | hit rate 93% among 1,400; in the data active = inhibition above about 7%
Jurkat tox: Jurkat T cell cytotoxicity, cytotoxicity control for T. brucei MetRS inhibitor project, luminescence, high throughput; shares compounds with TbMetRS inhib; Jurkat cells viability, ATP luminescence; inhibition, % at 8.3 µM; hit rate 12% among 1,400; AID 624413, 2012; in the data active = inhibition above about 15%;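 also: 0% = vehicle and 100% = reference inhibitor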
Tb MetRS inh FP: T. brucei MetRS inhibitors, orthogonal assay for T. brucei MetRS inhibitor project, biochemical, fluorescence polarization; inhibition, % at 11.9 µM; purified T. brucei MetRS; hit rate 44% among 1,400; shares compounds with TbMetRS inhib; AID 651607, 2012; in the data active = inhibition above about 17%;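 also: 0% = vehicle wells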
* hit, by the source's call; · = not tested or not shown.

SMILES | ATG4B inhibitor | TbMetRS inhib | Rin1 Abl inh | UCH37 DUB inh | Tb MetRS conf | Jurkat tox | Tb MetRS inh FP
Brc1ccc(-c2ccc(/C=N/Nc3nc4ccccc4[nH]3)o2)cc1 | -8 | 11* | 1 | · | 7.9* | 12 | 20*
O=C(Cc1nc2ccccc2[nH]1)c1ccc([N+](=O)[O-])cc1 | 4 | 8.0* | 0 | -27 | 5.8* | 10 | 7
CCOc1cc(C=NNC(=O)c2ccccn2)ccc1OC(=O)c1cccs1 | · | · | · | -19 | · | · | ·
O=C(NCc1n[nH]c(=S)n1Cc1ccccc1)c1ccc(Cl)cc1Cl | -3 | 5.8* | -2 | 0 | 13* | 1 | 5
O=C(O)C=Cc1c[nH]c2nccnc12 | · | 0 | 3 | · | · | · | ·
CN(C)CCOCCOc1ccc(Cl)cc1Br | 2 | 5.7* | 2 | 4 | 9.5* | 4 | 8
Cc1c(F)cccc1NC(=O)CCC(=O)O | -4 | -1 | -1 | 1 | · | · | ·
Cc1c(/C=N/NC(=O)c2cc(=O)[nH]c(=O)[nH]2)c2ccccn2c1C(=O)c1ccccc1 | -2 | 0 | -6 | · | · | · | ·
CCCCc1ccc(NC(=S)N2CCN(C(=O)c3ccco3)CC2)cc1 | 5 | -1 | -1 | 2 | · | · | ·
CCN1C(=O)C(CC(=O)Nc2ccc(OC)cc2)N(CCc2ccc(OC)cc2)C1=S (stereo not given) | 5 | 36* | 4 | 1 | 51* | 3 | 34*
O=C(C1CCN(S(=O)(=O)c2cccnc2)CC1)N1CCN(C2CCCC2)CC1 | -2 | -2 | 0 | 2 | · | · | ·
Cc1[nH]c2ccccc2c1C(=O)C(=O)N1CCN(c2cccc(Cl)c2)CC1 | -21 | 7.1* | 0 | 2 | 15* | -2 | 3
Cc1ccc(S(=O)(=O)N2CCN(Cc3nc4ccccc4[nH]3)CC2)cc1C | -9 | 5.8* | -2 | -1 | 17* | 0 | 5
CC(=O)c1c[nH]c(C(=O)NCc2cccc(C(F)(F)F)c2)c1 | 2 | 92* | 0 | 1 | 94* | 0 | 78*
Cc1ccc(NC(=O)C2C3C=CC(O3)C2C(=O)O)c(C)c1 (stereo not given) | -4 | 0 | 4 | · | · | · | ·
COc1cc2c(cc1OC)CN(c1ccc([N+](=O)[O-])cc1Cl)CC2 | -8 | 5 | -2 | 6 | · | · | ·
O=C(CN1CCN(c2ccccc2F)CC1)c1c[nH]c2ccc(F)cc12 | -2 | 11* | 3 | 0 | 17* | -10 | 2
Brc1ccc(OCc2nc3ccccc3[nH]2)cc1 | 7 | 10* | 1 | 7 | 16* | 0 | 9
Cc1ccc(-n2nnnc2SCC(=O)c2c(N)n(C3CC3)c(=O)[nH]c2=O)cc1C | 4 | 0 | 0 | -1 | · | · | ·
COc1ccc(OC)c(-n2c(SC)nnc2-c2c[nH]c3ccccc23)c1 | 4 | 9.7* | 0 | 2 | 25* | 2 | 11
O=C(Nc1ccc(S(=O)(=O)N2CCOCC2)cc1)c1ccc(Cl)c([N+](=O)[O-])c1 | -5 | 0 | 2 | · | · | · | ·
Cc1[nH]c2ccccc2c1C(=O)C(=O)N1CC=C(c2ccccc2)CC1 | -5 | 9.1* | 0 | 9 | 13* | 10 | 1
CC(Oc1ccc2c(-c3ccccc3)cc(=O)oc2c1)C(=O)NC(Cc1c[nH]c2ccc(O)cc12)C(=O)O (stereo not given) | 0 | 7.4* | -1 | 0 | 17* | -4 | 7
Cc1cccc(C(=O)N/N=C/c2coc3ccccc3c2=O)c1 | 36 | 0 | 1 | · | · | · | ·
Cc1c(Cc2ccccc2)sc(/N=C/c2ccc3ccccc3c2)c1C(N)=O | 4 | 0 | -2 | · | · | · | ·
SMILES | ATG4B inhibitor | TbMetRS inhib | Rin1 Abl inh | UCH37 DUB inh | Tb MetRS conf | Jurkat tox | Tb MetRS inh FP
CCc1ccccc1NC(=O)CNC(=O)c1ccc(-n2cncn2)c([N+](=O)[O-])c1 | -17 | 18* | -2 | 3 | 47* | -1 | 23*
Cc1ccc(NC(=O)CSC2=C(C#N)C(c3ccco3)C3=C(CCCC3=O)N2)cc1 (stereo not given) | -25 | 2 | -2 | -1 | · | · | ·
O=C(CSc1nc2ccccc2[nH]1)N1CCN(c2ccccc2)CC1 | -12 | 4 | -3 | 5 | · | · | ·
CN(C(=O)C(C)(C)C)[C@H]1C[C@H]2c3[nH]c4ccccc4c3CCN2C(=O)[C@H]1CO | · | 1 | -2 | · | · | · | ·
COC(=O)C(C(C)=O)C1=CC(=NS(=O)(=O)c2ccc(C)cc2)c2ccccc2C1=O (stereo not given) | · | · | · | 0 | · | · | ·
COc1ccc(Nc2ccnc3ccccc23)cc1 | -2 | -1 | -1 | 9 | · | · | ·
O=C(CN1CCOCC1)Nc1nc(-c2ccccc2)cs1 | 3 | 6.7* | 0 | -1 | 2 | 3 | 1
COc1ccc(S(=O)(=O)NNC(=O)c2cc3cc4ccccc4nc3s2)cc1 | -19 | 5.8* | 0 | -2 | 14* | -3 | 14
COc1ccccc1N1CCN(C(=O)C(=O)c2cn(CC(=O)N3CCCC3)c3ccccc23)CC1 | -7 | -1 | 2 | 3 | · | · | ·
Cc1ccc2cc(CCNC(=O)C(=O)c3c(C)[nH]c4ccccc34)c(=O)[nH]c2c1 | -24 | 13* | 0 | 3 | 31* | 5 | 4
CC(C)Cc1nnc(NC(=O)CCC(=O)NC2CCCc3ccccc32)s1 (stereo not given) | -4 | 0 | -4 | 5 | · | · | ·
O=C(CSc1nc2ncc(Br)cc2[nH]1)c1ccc([N+](=O)[O-])cc1 | -4 | 18* | 3 | 2 | 52* | 2 | 24*
Cc1c(NC(=O)c2cccc(S(=O)(=O)N(C)c3ccccc3)c2)c(=O)n(-c2ccccc2)n1C | -8 | 0 | 2 | 3 | · | · | ·
CC1CCc2[nH]c3ccc(C(=O)O)cc3c2C1 (stereo not given) | -5 | 0 | -1 | 4 | · | · | ·
O=C(NCc1nc2ccccc2[nH]1)c1cccc(S(=O)(=O)N2CCCC2)c1 | 11 | 7.9* | 2 | -2 | 19* | -7 | 14
CN(CC(=O)Nc1ccc(F)c(F)c1F)C(=O)c1ccc(-n2cncn2)c([N+](=O)[O-])c1 | -1 | 7.7* | 0 | 1 | 33* | -6 | 17*
O=C(COc1ccc([N+](=O)[O-])cc1)NCCc1nc2ccccc2[nH]1 | -4 | 6.9* | 2 | 5 | 12* | 5 | 11
O=C(Cn1c(NCCO)nc2ccccc21)Nc1cccc(S(=O)(=O)N2CCCC2)c1 | -4 | 11* | 3 | -3 | 48* | 4 | 16

Source: PubChem BioAssay (several laboratories)
